What was measured:
[1] = tested on: K562; assay: Cytotoxicity against human K562 cell line after 96 hrs by MTT assay; assay type: functional; conditions: K562, 96 h
[2] = tested on: Panel NCI-60 (60 carcinoma cell lines); assay: Cytotoxicity against human NCI60 cell line […]; assay type: functional; conditions: for CC50: read-out: LC50 (the source's name)
[3] = tested on: MCF7; assay: Uptake in human MCF7 cells at 100 uM after 24 hrs; assay type: ADME, cell-based; conditions: mcf7, 24 h
Procedure, shortened: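 MCF-7 cells were exposed to the conjugates for 24 h, at up to 100 µM. Cellular and nuclear uptake was assessed from intrinsic fluorescence.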

[4] = tested on: Nucleic Acid; assay: Inhibition of DNA transcription at 5 uM; assay type: functional
Procedure, shortened: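 In vitro transcription of a DNA template by a viral RNA polymerase. Read-out is the sites where transcription stops and the amount of full-length 266-nt transcript. Activity is expressed as 50% inhibition of full-length transcript synthesis.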

[5] = tested on: MCF7; assay: Uptake in human MCF7 cells after <1 hr; assay type: ADME, cell-based; conditions: mcf7, 1 h

| SMILES | GI50 [1] [nM] | GI50 [2] [nM] | TGI [2] [nM] | CC50 [2] [nM] | Drug uptake [3] | inhibition [4] [%] | Drug uptake [5] |
| --- | --- | --- | --- | --- | --- | --- | --- |
| COC(=O)c1cc(NC(=O)c2cc(NC(=O)c3cc(NC(=O)CCOc4cc5c(cc4OC)C(=O)N4CCC[C@H]4C=N5)cn3C)cn2C)cn1C | 346 | 47 | 1760 | 56200 | – | – | – |
| COC(=O)c1cc(NC(=O)c2cc(NC(=O)c3cc(NC(=O)c4cc(NC(=O)CCCOc5cc6c(cc5OC)C(=O)N5CCC[C@H]5C=N6)cn4C)cn3C)cn2C)cn1C | 47 | 7 | 18 | 1510 | Active | 50 | – |
| COC(=O)c1cc(NC(=O)c2cc(NC(=O)c3cc(NC(=O)c4cc(NC(=O)c5cc(NC(=O)CCCOc6cc7c(cc6OC)C(=O)N6CCC[C@H]6C=N7)cn5C)cn4C)cn3C)cn2C)cn1C | 83 | 9 | 29 | 1260 | Active | 50 | – |
| COC(=O)c1cc(NC(=O)c2cc(NC(=O)CCCOc3cc4c(cc3OC)C(=O)N3CCC[C@H]3C=N4)cn2C)cn1C | 7.1 | 11 | 120 | 10000 | Active | 50 | – |
| COC(=O)c1cc(NC(=O)CCCOc2cc3c(cc2OC)C(=O)N2CCC[C@H]2C=N3)cn1C | 51 | 47 | 323 | 11500 | – | 50 | Active |
| C=C1C[C@H]2C=Nc3cc(OCCCOc4cc5c(cc4OC)C(=O)N4CC(=C)C[C@H]4C=N5)c(OC)cc3C(=O)N2C1 [SJG-136] | 3.8 | 7.4 | 87.1 | 562 | – | – | – |
| COC(=O)c1cc(NC(=O)c2cc(NC(=O)c3cc(NC(=O)CCCN(C)C)cn3C)cn2C)cn1C | > 10000 | 72400 | > 100000 | > 100000 | – | – | – |
| COC(=O)c1cc(NC(=O)c2cc(NC(=O)c3cc(NC(=O)CCCOc4cc5c(cc4OC)C(=O)N4CCC[C@H]4C(=O)N5)cn3C)cn2C)cn1C | > 10000 | 49000 | > 50000 | > 50000 | – | – | – |
| COC(=O)c1cc(NC(=O)c2cc(NC(=O)c3cc(NC=O)cn3C)cn2C)cn1C | > 10000 | 16600 | 44700 | 85100 | – | – | – |
| COC(=O)c1cc(NC(=O)c2cc(NC(=O)c3cc(NC(=O)CCCOc4cc5c(cc4OC)C(=O)N4CCC[C@H]4C=N5)cn3C)cn2C)cn1C | 41 | 15 | 32 | 1070 | Active | 50 | – |
| COC(=O)CCCOc1cc2c(cc1OC)C(=O)N1CCC[C@H]1C=N2 | 526 | 1740 | 11800 | 46800 | – | – | – |
| COC(=O)c1cc(NC(=O)c2cc(NC(=O)c3cc(NC(=O)c4cc(NC(=O)c5cc(NC(=O)c6cc(NC(=O)CCCOc7cc8c(cc7OC)C(=O)N7CCC[C@H]7C=N8)cn6C)cn5C)cn4C)cn3C)cn2C)cn1C | 30 | 8 | 54 | 1900 | Active | 50 | – |
